# Measured values pooled from the literature.
# Read-out: microbial growth
SMILES,organism,test,test system,setting,MIC
CCCCCCCCCCCCCCS(=O)(=O)C[C@@H]1O[C@@H](O[C@@H]2[C@@H](O)[C@H](O[C@@H]3O[C@@H](CN)[C@H](O)[C@@H](O)[C@@H]3N)[C@@H](N)C[C@H]2N)[C@@H](O)[C@H](N)[C@H]1O,Listeria monocytogenes,,ATCC19115,,2 to 4 µg/mL
O=C(CCCCCCCCCC[P+](c1ccccc1)(c1ccccc1)c1ccccc1)Nc1cc(O)c(O)c(O)c1.[Br-],Cryptococcus neoformans,broth dilution,ATCC208821,24 h,4 µg/mL
CCCCCCC/C=C/C(=O)N1C(=O)/C(=C(\O)CCCC)C(=O)C1CC(C)C (stereo not drawn),Proteus vulgaris,,ATCC33420,,> 200 µg/mL
CC(C)Oc1c(NC(=O)c2ccc(NC(=O)[C@H](CC(N)=O)NC(=O)c3ccc(NC(=O)c4ccc(C#N)s4)cc3)cc2)ccc(C(=O)Nc2ccc(C(=O)O)cc2)c1O,Proteus vulgaris,,DSM2140,,0.06 µg/mL
C/C(O)=C1\C(=O)C(CC(C)C)N(C(=O)CCCCCc2ccccc2)C1=O (stereo not drawn),Proteus vulgaris,,ATCC33420,,> 200 µg/mL
CCCCCCCCCCCCS(=O)(=O)C[C@@H]1O[C@@H](O[C@@H]2[C@@H](O)[C@H](O[C@@H]3O[C@@H](CN)[C@H](O)[C@@H](O)[C@@H]3N)[C@@H](N)C[C@H]2N)[C@@H](O)[C@H](N)[C@H]1O,Listeria monocytogenes,,ATCC19115,,4 to 8 µg/mL
CCCCCCC/C=C/C(=O)N1C(=O)/C(=C(\O)c2ccccc2)C(=O)C1CC(C)C (stereo not drawn),Proteus vulgaris,,ATCC33420,,> 200 µg/mL
C/C(=C\c1ccc(O)cc1)C(=O)Nc1ccc(C(=O)N[C@@H](CC(N)=O)C(=O)Nc2ccc(C(=O)Nc3ccc(C(=O)Nc4ccc(C(=O)O)cc4)c(O)c3OC(C)C)cc2)cc1,Proteus vulgaris,,DSM2140,,0.125 µg/mL
CN1CCN(CC(O)(Cn2cncn2)c2ccc(F)cc2F)CC1 (stereo not drawn),Nakaseomyces glabratus,broth dilution,ATCC2001,48 h,31.3 µg/mL
O=C(Nc1ccc2c(c1)OC(F)(F)O2)Nc1ccc(Cl)c(C(F)(F)F)c1,Listeria monocytogenes,,,,0.3 µM
OC(Cn1cncn1)(Cn1cncn1)c1ccc(F)cc1F,Cryptococcus neoformans,broth dilution,ATCC208821,24 h,8 µg/mL
CCCCCCCCCCCN1CCN(CC(O)(Cn2cncn2)c2ccc(F)cc2F)CC1 (stereo not drawn),Nakaseomyces glabratus,broth dilution,ATCC2001,48 h,3.9 µg/mL
CC(C)Oc1c(NC(=O)c2ccc(NC(=O)c3ccc(NC(=O)[C@H](CC(N)=O)NC(=O)c4ccc(NC(=O)c5ccc(C#N)s5)cc4)cc3)c(OC(C)C)c2O)ccc(C(=O)O)c1O,Proteus vulgaris,,DSM2140,,1 µg/mL
CCCCCCC/C=C/C(=O)N1C(=O)/C(=C(/C)O)C(=O)C1CCCCN (stereo not drawn),Proteus vulgaris,,ATCC33420,,> 200 µg/mL
O=C(O)c1cn(C2CC2)c2cc(N3CCNCC3)c(F)cc2c1=O,Proteus vulgaris,,DSM2140,,≤ 0.03 µg/mL
CCCCCCC/C=C/C(=O)N1C(=O)/C(=C(/C)O)C(=O)C1Cc1ccc(OC(C)(C)C)cc1 (stereo not drawn),Proteus vulgaris,,ATCC33420,,> 200 µg/mL
C/C(=C\c1ccc(C#N)cc1)C(=O)Nc1ccc(C(=O)N[C@@H](CC(N)=O)C(=O)Nc2ccc(C(=O)Nc3ccc(C(=O)Nc4ccc(C(=O)O)cc4)c(O)c3OC(C)C)cc2)cc1,Proteus vulgaris,,DSM2140,,≤ 0.03 µg/mL
O=C(Cc1cc(O)c(O)c(O)c1)NCCCCCCCC[P+](c1ccccc1)(c1ccccc1)c1ccccc1.[Br-],Cryptococcus neoformans,broth dilution,ATCC208821,24 h,> 32 µg/mL
